Test results: ChEMBL document CHEMBL1268937, “Design of more potent squalene synthase inhibitors with multiple activities” (Bioorg Med Chem, 2010)
Activity calls are given as the source filed them. The calls are words filed in the database; no cut-off is given here.

Legend:
[1] = test system: Rattus norvegicus; experiment: Antidyslipidemic activity against triton WR-1339-induced hyperlipidemia in rat assessed as reduction in plasma LDL-cholesterol level at 56 umol/kg, ip after 24 hrs relative to control; format: functional; parameters: scale not given: the % may be the effect or the level left
Method in brief: (§1)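 Hyperlipidemia induced in male Wistar rats by ip Triton WR 1339 (200 mg/kg, aqueous). Test compounds in saline given ip 1 h later; saline-only controls. Blood drawn from the aorta 24 h later. Plasma total cholesterol, LDL-cholesterol and triglycerides measured with commercial kits in duplicate. Values are means of 8–10 rats per compound.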

[2] = test system: Liver microsomes; experiment: Antioxidant activity in rat hepatic microsomes assessed as inhibition of lipid peroxidation after 45 min by spectrophotometric analysis; format: functional, Microsome
Method in brief: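 Non-enzymatic peroxidation of rat hepatic microsomal lipids in buffer (150 mM, pH 7.4). Compounds in DMSO, 10 µM–1 mM. Started with fresh FeSO4 and incubated at 37 °C for 45 min. Thiobarbituric acid-reactive material read at 535 against 600 nm. Run in duplicate.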

[3] = test system: Rattus norvegicus; experiment: Antidyslipidemic activity against triton WR-1339-induced hyperlipidemia in rat assessed as reduction in plasma total cholesterol level at 56 umol/kg, ip after 24 hrs relative to control; format: functional; parameters: scale not given: the % may be the effect or the level left; method in brief: as §1
[4] = test system: Rattus norvegicus; experiment: Antiinflammatory activity in Wistar rat assessed as inhibition of carrageenan-induced paw edema at 300 umol/kg, ip after 3.5 hrs; format: functional
Method in brief: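 Male Wistar rats (150–180 g) received 0.1 mL of 2% w/v carrageenan in saline intradermally into the right hind paw; the left paw served as control. Compounds were given ip right after carrageenan. Edema was taken as paw weight increase at 3.5 h and expressed as % inhibition versus the control group. Means of 8–10 rats; Student's t-test.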

[5] = target: T1, Squalene synthase (Rattus norvegicus, UniProt Q02769); experiment: Inhibition of squalene synthase in rat liver microsomes assessed as [3H] FPP to squalene conversion level after 10 mins by scintillation counting; parameters: species or system Microsome
T1 sequence (Q02769 whole entry): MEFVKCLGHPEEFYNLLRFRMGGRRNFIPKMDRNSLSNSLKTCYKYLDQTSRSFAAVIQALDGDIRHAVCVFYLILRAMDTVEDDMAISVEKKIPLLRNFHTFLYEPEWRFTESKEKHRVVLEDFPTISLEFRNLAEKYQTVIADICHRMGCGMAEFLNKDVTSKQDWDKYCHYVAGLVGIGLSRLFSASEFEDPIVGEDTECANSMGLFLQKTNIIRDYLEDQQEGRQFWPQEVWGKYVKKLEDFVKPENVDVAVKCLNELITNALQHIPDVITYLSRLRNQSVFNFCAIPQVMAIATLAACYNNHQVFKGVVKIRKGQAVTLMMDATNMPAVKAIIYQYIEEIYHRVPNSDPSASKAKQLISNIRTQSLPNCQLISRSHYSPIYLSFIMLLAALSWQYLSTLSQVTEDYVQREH
Method in brief: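 Rat liver microsomes (18 µg protein/mL) in 50 mM phosphate pH 7.4 with 10 mM MgCl2 and 0.5 mM NADPH, preincubated with compounds for 10 min at 37 °C. Started with [3H]FPP and run for 10 min at 37 °C. Stopped with 15% ethanolic KOH, then 65 °C for 30 min. Squalene extracted into petroleum ether, washed and counted by scintillation. Triplicates; IC50 is the concentration giving 50% inhibition.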

[6] = test system: Rattus norvegicus; experiment: Antidyslipidemic activity against triton WR-1339-induced hyperlipidemia in rat assessed as reduction in plasma triglyceride level at 56 umol/kg, ip after 24 hrs relative to control; format: functional; parameters: scale not given: the % may be the effect or the level left; method in brief: as §1
[7] = (§2) Inhibition of soybean lipoxygenase measured for 6 mins; parameters: species or system Glycine max
Method in brief: (§3)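 Soybean lipoxygenase (250 U/mL) with sodium linoleate (100 µM) as substrate in Tris-HCl pH 9.0. Compounds added in 60% ethanol. Absorbance at 234 nm followed for 6 min at 28 °C. Each concentration assayed twice.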

[8] = test system: Glycine max; experiment: Inhibition of soybean lipoxygenase at up to 150 uM; settings: TDE = time-dependent effect; method in brief: as §3
[9] = test system: Glycine max; experiment: as §2; method in brief: as §3

SMILES | IC50 [2] [µM] | IC50 [5] [µM] | IC50 [7] [µM] | inhibition [8] | inhibition [9] | Activity [1] [%] | Activity [3] [%] | Activity [4] | Activity [6] [%]
Br.COc1ccc2cc(-c3ccc(C4(O)CN(C)C5CCCCC5O4)cc3)ccc2c1 (stereo unspecified) | 48 | 1.4 | > 100 | – | – | 54 | 32 | Active | 82
Br.COc1ccc2cc(-c3ccc(C4(O)CN(C)CCO4)cc3)ccc2c1 (stereo unspecified) | 30 | 6.9 | > 100 | – | – | 9 | 41 | – | 30
CN1CC(O)(c2ccc(-c3ccccc3)cc2)OC2CCCCC21 (stereo unspecified) | – | – | 110 | – | – | 51 | 54 | – | 49
CC(C)(Sc1cc(C(C)(C)C)c(O)c(C(C)(C)C)c1)Sc1cc(C(C)(C)C)c(O)c(C(C)(C)C)c1 [PROBUCOL] | – | – | – | – | – | 18 | 18 | – | 11
COc1ccc2cc([C@H](C)C(=O)O)ccc2c1 [NAPROXEN] | – | – | 24 | – | – | – | – | 51% | –
Br.COc1ccc2cc(C3(O)CN(C)CCO3)ccc2c1 (stereo unspecified) | 900 | 155 | 20 | tde | Dose-dependent effect | 24 | 62 | 58% | 51
Br.CN1CCOC(O)(c2ccc3ccccc3c2)C1 (stereo unspecified) | 640 | 135 | > 300 | – | – | 36 | 51 | Active | 40

More lines, main results first:

IC50 [2] [µM] | IC50 [5] [µM] | IC50 [7] [µM] | inhibition [8] | inhibition [9] | SMILES | Activity [1] [%] | Activity [3] [%] | Activity [4] | Activity [6] [%]
71 | 1.9 | > 100 | – | – | Br.CN1CCOC(O)(c2ccc(-c3ccc4ccccc4c3)cc2)C1 (stereo unspecified) | 59 | 37 | Active | 28
117 | – | > 100 | – | – | Br.OC1(c2ccc(-c3ccc4ccccc4c3)cc2)CN2CCCCC2CO1 (stereo unspecified) | 33 | 49 | Active | 34
118 | 0.8 | > 100 | – | – | Br.CN1CC(O)(c2ccc(-c3ccc4ccccc4c3)cc2)OC2CCCCC21 (stereo unspecified) | 48 | 43 | – | 32
65 | 18 | > 100 | – | – | Br.COc1ccc2cc(-c3ccc(C4(O)CN5CCCCC5CO4)cc3)ccc2c1 (stereo unspecified) | 29 | 19 | Active | 6
220 | 40 | 84 | tde | Dose-dependent effect | Br.COc1ccc2cc(C3(O)CN(C)C4CCCCC4O3)ccc2c1 (stereo unspecified) | 33 | 36 | 53% | 47
440 | 130 | > 300 | – | – | Br.OC1(c2ccc3ccccc3c2)CN2CCCCC2CO1 (stereo unspecified) | 42 | 33 | Active | 41
390 | 18.7 | 53 | tde | Dose-dependent effect | Br.COc1ccc2cc(C3(O)CN4CCCCC4CO3)ccc2c1 (stereo unspecified) | 46 | 45 | Active | 37
600 | 15.1 | > 300 | – | – | Br.CN1CC(O)(c2ccc3ccccc3c2)OC2CCCCC21 (stereo unspecified) | 39 | 43 | 54% | 51
